Results pooled from the literature.
Compare with care: the assays were run in different laboratories.
Target: Phosphatidylinositol 5-phosphate 4-kinase type-2 gamma (PIP4K2C, Homo sapiens, UniProt Q8TBX8)
One construct used (Q8TBX8 1-421): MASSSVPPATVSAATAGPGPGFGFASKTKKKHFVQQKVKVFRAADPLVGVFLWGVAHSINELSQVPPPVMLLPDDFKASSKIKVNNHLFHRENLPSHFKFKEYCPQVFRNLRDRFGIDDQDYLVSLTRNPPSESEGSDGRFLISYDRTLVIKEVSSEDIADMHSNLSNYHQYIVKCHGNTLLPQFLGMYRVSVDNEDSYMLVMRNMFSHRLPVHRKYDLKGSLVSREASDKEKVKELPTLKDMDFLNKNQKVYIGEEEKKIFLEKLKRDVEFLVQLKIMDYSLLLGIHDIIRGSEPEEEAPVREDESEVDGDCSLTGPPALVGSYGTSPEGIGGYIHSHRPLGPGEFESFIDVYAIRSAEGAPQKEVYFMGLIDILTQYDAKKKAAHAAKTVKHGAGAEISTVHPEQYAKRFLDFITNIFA

With `CCN1CCN(Cc2ccc(C(=O)Nc3ccc(C)c(Oc4ccc5c(c4)CC(=O)N5)c3)cc2C(F)(F)F)CC1` the remaining binding was 100% (binding, competition with immobilised ligand; 1 µM).
With `O=C(NCCCN1CCOCC1)c1ccc(Nc2nccc(-c3cc4ccccc4s3)n2)cc1` the remaining binding was 1.9% (binding, competition with immobilised ligand; 1 µM).
The remaining binding of `CN(C)c1nccc(-c2cnc3ncccn23)n1` is reported as 93% (binding; 1 µM).
`Cc1cc(C)c(-n2ccn3nc(-c4cccnc4)cc23)cc1NC(=O)c1cc(C#N)cc(S(F)(F)(F)(F)F)c1` gave a remaining binding of 89.9% (cell-free assay, competition with immobilised ligand; 0.1 µM).
With `N[C@@H]1CCN(c2nccc(-c3cnn4ncccc34)n2)C1` the remaining binding was 64% (binding; 1 µM).
For `NS(=O)(=O)c1cc(NC(=O)Cc2ccccc2)ccc1Oc1cccc(Cl)c1`, the remaining binding was 100% (cell-free assay, competition with immobilised ligand; 1 µM).
For `Cc1cnc(Nc2ccc(C(=O)N3CCC(N4CCCC4)CC3)cc2)nc1-c1cc2ccccc2s1`, the remaining binding was 5.6% (binding, competition with immobilised ligand; 1 µM).
`CCS(=O)(=O)c1cc2cc(C[C@](O)(CC(C)(C)c3ccc(F)cc3C(N)=O)C(F)(F)F)[nH]c2cn1` gave a remaining binding of 100% (cell-free assay, competition with immobilised ligand; 1 µM).
For `O=C(NCC1CCOCC1)c1n[nH]cc1NC(=O)c1c(F)cccc1F`, the remaining binding was 91% (binding, competition with immobilised ligand; 1 µM).
For `F[C@@H]1CCN(c2nccc(-c3cnn4ncccc34)n2)C1`, the remaining binding was 100% (binding; 1 µM).
The remaining binding of `O=C(N1CCS(=O)(=O)CC1)N1C[C@H](c2ccc(OC(F)(F)F)cc2)C[C@H](c2nc(C3CC3)no2)C1` is reported as 96% (cell-free assay, competition with immobilised ligand; 1 µM).
The remaining binding of `CC1CCCN1c1nccc(-c2cnn3ncccc23)n1` (stereo not shown) is reported as 100% (binding; 1 µM).
The remaining binding of `CNC(=O)[C@@H]1CC[C@@H](n2c(-c3ccc4cnccc4c3)nc3ccc(C(=O)NCc4cccc(C(N)=O)c4)cc32)C1` is reported as 91% (binding, competition with immobilised ligand; 1 µM).
For `C[C@@H]1CCN(c2nccc(-c3cnn4ncccc34)n2)C1`, the remaining binding was 40% (binding; 1 µM).
`C=CC(=O)N1CCC(C(=O)NCC(=O)N2CCN(c3nc(-c4cnc(N)nc4C(F)F)nc(N4CCOCC4)n3)CC2)CC1` gave a remaining binding of 95% (binding, competition with immobilised ligand; 1 µM).
`Cc1cc(-n2nc(Cc3cc(F)cc(C(F)(F)F)c3)nc2C)ccc1C(N)=O` has a remaining binding of 100% (cell-free assay, competition with immobilised ligand; 1 µM).
`COc1ncc2cc3ccccc3nc2c1C#N` has a remaining binding of 100% (cell-free assay, competition with immobilised ligand; 5 µM).
`CN(C)c1ncc(F)c(-c2cnn3ncccc23)n1` gave a remaining binding of 95% (binding; 1 µM).
`c1ccc(N2CCN(Cc3nc4ccccc4[nH]3)CC2)nc1` gave a remaining binding of 86% (binding, competition with immobilised ligand; 1 µM).
The remaining binding of `CN(C)c1nccc(-c2cnn3ncccc23)n1` is reported as 100% (binding; 1 µM).
For `O=C(c1ccc(Nc2nccc(-c3cc4ccccc4s3)n2)cc1)N1CCC(N2CCCC2)CC1`, the remaining binding was 1.4% (binding, competition with immobilised ligand; 1 µM).
`Cn1cc(Cl)c2c(Oc3c(F)cc(Nc4cc(Cl)nc(N)n4)cc3F)ccnc21` has a remaining binding of 96% (cell-free assay, competition with immobilised ligand; 0.1 µM).
